# Measurements: paper PMC5817038 (Bioorganic & medicinal chemistry letters, 2018)
# Where two headings read alike, the source gives them in different places.
# Columns and labels:
# [1] = system: IDH1-mutated glioma xenografts; conditions: cited from earlier work
# wild-type IDH1 = conditions: read-out: IC50 against wild-type IDH1 (reported); literature value; cited from earlier work
# IDH1-R132H = IDH1-R132H (Homo sapiens, UniProt O75874, R132H); assay type: biochemical
# [2] = normal mice; cited from earlier work
# [3] = system: HCT116 colorectal carcinoma cell line expressing heterozygous IDH1-R132H; experiment: Cell uptake of radiolabeled compounds, IDH1-mutated HCT116 vs isogenic WT-IDH1; assay type: cell-based
# How it was run: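 Isogenic HCT116 lines expressing IDH1-R132H or wild-type IDH1 were incubated with the 125I-labelled iodo analogue or the 18F-labelled fluoro inhibitor, no-carrier-added, and cell-associated radioactivity was measured over time. Uptake ratio is mutant IDH1 over WT-IDH1 uptake. Three wells per point, mean ± SEM; Student's t-test, P < 0.05.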
# [4] = system: HCT116 IDH1-R132H tumor xenografts; experiment: Tissue distribution in athymic mice bearing IDH1-mutated HCT116 tumor xenografts; assay type: in vivo
# How it was run: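 Athymic mice bearing IDH1-mutated HCT116 xenografts received either the 131I- or the 18F-labelled test compound, in separate groups. Tissues were sampled from 0.5 to 4 h after injection. Uptake is given as %ID/g, or as %ID for liver plus intestines. Five animals per time point, mean ± SEM. WT-IDH1 tumour-bearing mice were also examined at 1–4 h.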
# [5] = system: IDH1-mutated astrocytoma cell line (IMA); experiment: Cell uptake of radiolabeled compounds, IDH1-mutated astrocytoma; assay type: cell-based; conditions: time course
# How it was run: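 Radioiodinated or 18F-labelled test compounds, prepared no-carrier-added, were incubated with IDH1-mutated cells and their isogenic WT-IDH1 counterparts. Uptake was followed over time, starting at 5 min, and compared between mutant and WT lines as uptake ratios. Each condition was run in three wells, reported as mean ± SEM, with significance by Student's t-test.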
# IDH1-R132H, sequence (O75874 whole entry R132H): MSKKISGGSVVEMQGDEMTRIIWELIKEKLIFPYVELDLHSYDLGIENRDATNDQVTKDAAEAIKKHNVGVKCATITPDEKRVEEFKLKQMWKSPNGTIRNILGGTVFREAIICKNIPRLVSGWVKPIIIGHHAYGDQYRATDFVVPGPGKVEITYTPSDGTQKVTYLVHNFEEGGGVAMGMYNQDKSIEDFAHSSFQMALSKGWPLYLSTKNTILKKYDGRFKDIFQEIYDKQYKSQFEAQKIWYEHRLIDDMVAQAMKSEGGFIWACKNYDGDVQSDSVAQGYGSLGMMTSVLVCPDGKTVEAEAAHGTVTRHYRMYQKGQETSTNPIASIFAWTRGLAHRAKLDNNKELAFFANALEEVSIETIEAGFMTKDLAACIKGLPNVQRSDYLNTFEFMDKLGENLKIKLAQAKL
structure (smiles),measurement,setting,value
Cc1ccccc1C(C(=O)NC1CCCCC1)N(C(=O)Cn1ccnc1C)c1cccc(F)c1 (stereo not shown) [AGI-5198],D-2-HG production,[1],inhibit D-2-HG production
same,anti-tumor effect,[1],anti-tumor effects
same,IC50,wild-type IDH1,> 100 µM
same,inhibition at 12.25 µM,IDH1-R132H; read-out: enzyme inhibition (maximal),100%
Cc1ccccc1C(C(=O)NC1CCCC1)N(C(=O)Cn1cnc2ccccc21)c1cccc(F)c1 (stereo not shown) [ML-309],blood-brain-barrier (BBB) permeability,[2],lack of blood-brain-barrier (BBB) permeability
Cc1ccccc1C(C(=O)NC1CCCCC1)N(C(=O)Cn1ccnc1C)c1cccc([18F])c1 (stereo not shown) [[^18F]AGI-5198],uptake ratio IDH1-mutated/WT-IDH1,"[3]; HCT116, 5 min",about 1.6
same,uptake ratio IDH1-mutated/WT-IDH1,"[3]; HCT116, 30 min, remaining at that level until 120 min",~2.0
same,uptake and retention in brain,[4]; 0.5-4 h,very low
same,tumor uptake,[4]; 0.5 h post injection,0.84 ± 0.18 % ID/g
same,blood activity,[4]; 30 min post injection,0.88 ± 0.16 % ID/g
same,peak tumor-to-muscle ratio (TMR),[4]; 2 h,2.5 ± 1.0
same,peak tumor-to-blood ratio (TBR),[4]; 4 h,3.0 ± 1.3
same,blood activity,[4]; 4 h post injection,~ 0.1 % ID/g
same,"liver and intestines, share of injected dose",[4]; 4 h post injection,87 ± 7 % ID
same,tumor uptake,[4]; 4 h post injection,0.33 ± 0.08 % ID/g
same,stability against dehalogenation in vivo,"[4]; mouse, in vivo",stable against dehalogenation in vivo
same,uptake in IDH1-mutated vs WT-IDH1 cells,[5],higher only at 5 min but not thereafter
Cc1ccccc1C(C(=O)NC1CCCCC1)N(C(=O)Cn1ccnc1C)c1cccc(I)c1 (stereo not shown) [compound 1],enzyme inhibition (maximal),IDH1-R132H; at 6.12 μM,100%
Cc1ccccc1C(C(=O)NC1CCCCC1)N(C(=O)CNc1ccc(F)nc1)c1cccc(F)c1 (stereo not shown) [compound 2],enzyme inhibition (maximal),IDH1-R132H; at 12.25 μM,71.3 ± 5.3%
